Laboratory results reported in ChEMBL document CHEMBL5316332 (J Med Chem, 2023).
Active and inactive are the calls of the source. No cut-off for these calls is given here.

Experiments:
[1] = molecular target: T1, Bone morphogenetic protein receptor type-2 (Homo sapiens, UniProt Q13873); experiment: Inhibition of recombinant C-terminal 6His-tagged human BMPR2 (188 to 517 residues) expressed in Escherichia coli Rosetta by LanthaScreen TR-FRET assay
T1 sequence (Q13873 whole entry): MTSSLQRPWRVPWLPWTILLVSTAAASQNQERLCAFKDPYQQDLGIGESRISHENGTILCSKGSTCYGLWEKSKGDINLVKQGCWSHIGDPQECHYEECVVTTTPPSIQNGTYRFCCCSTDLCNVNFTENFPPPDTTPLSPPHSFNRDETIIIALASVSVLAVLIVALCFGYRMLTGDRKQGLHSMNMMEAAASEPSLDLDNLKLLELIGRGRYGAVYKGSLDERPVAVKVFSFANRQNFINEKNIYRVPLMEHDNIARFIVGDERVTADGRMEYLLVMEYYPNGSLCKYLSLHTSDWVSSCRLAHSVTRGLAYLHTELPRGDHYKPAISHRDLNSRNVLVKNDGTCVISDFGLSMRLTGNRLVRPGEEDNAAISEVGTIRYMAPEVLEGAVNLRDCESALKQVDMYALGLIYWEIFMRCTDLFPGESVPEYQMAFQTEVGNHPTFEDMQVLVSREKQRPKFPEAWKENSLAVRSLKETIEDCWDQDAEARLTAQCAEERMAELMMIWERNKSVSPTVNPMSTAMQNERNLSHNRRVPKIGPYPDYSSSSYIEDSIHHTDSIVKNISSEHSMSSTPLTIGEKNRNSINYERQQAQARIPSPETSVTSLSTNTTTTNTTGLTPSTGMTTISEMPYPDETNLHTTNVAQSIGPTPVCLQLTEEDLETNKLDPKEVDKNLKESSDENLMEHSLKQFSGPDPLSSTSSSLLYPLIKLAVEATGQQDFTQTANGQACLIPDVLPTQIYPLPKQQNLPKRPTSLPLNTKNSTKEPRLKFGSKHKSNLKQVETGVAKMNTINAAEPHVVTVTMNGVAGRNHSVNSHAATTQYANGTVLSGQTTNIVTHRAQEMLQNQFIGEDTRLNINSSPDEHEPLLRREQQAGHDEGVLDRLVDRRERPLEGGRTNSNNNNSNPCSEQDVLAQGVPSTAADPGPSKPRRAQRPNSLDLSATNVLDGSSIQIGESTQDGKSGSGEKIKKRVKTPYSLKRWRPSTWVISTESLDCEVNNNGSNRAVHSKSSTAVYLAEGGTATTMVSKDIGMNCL
Procedure, shortened: (§1)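 Outsourced SelectScreen profiling using a LanthaScreen TR-FRET binding format, in which a tight-binding tracer is displaced from the kinase.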

HEK293T [2] = experiment: Inhibition of BMP signalling pathway in BMP2-stimulated human HEK293T cells assessed as decrease in SMAD5 phosphorylation at 25 uM preincubated for 30 mins followed by BMP2 stimulation and measured after 15 mins by Western blot analysis; format: cell-based; details: time 45.0 min
Procedure, shortened: (§2)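 HEK293T cells, 3 × 10^5 per well, starved overnight in DMEM with 2 mM glycine and 2% heat-inactivated FBS. Pretreated 30 min with inhibitor, then 5 ng/mL BMP2 for 15 min. Lysed in M-PER with protease inhibitors. Western blot for pSMAD1/5, SMAD1, SMAD5 and GAPDH, quantified by densitometry.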

[3] = molecular target: Activin receptor type-1-like (Homo sapiens, UniProt P37023); experiment: Inhibition of ACVRL1 (unknown origin) by LanthaScreen TR-FRET assay; procedure, shortened: as §1
Activin receptor type-1 = molecular target: T2, Activin receptor type-1 (Homo sapiens, UniProt Q04771); experiment: Inhibition of ACVR1 (unknown origin) by LanthaScreen TR-FRET assay; procedure, shortened: as §1
T2 sequence (Q04771 whole entry): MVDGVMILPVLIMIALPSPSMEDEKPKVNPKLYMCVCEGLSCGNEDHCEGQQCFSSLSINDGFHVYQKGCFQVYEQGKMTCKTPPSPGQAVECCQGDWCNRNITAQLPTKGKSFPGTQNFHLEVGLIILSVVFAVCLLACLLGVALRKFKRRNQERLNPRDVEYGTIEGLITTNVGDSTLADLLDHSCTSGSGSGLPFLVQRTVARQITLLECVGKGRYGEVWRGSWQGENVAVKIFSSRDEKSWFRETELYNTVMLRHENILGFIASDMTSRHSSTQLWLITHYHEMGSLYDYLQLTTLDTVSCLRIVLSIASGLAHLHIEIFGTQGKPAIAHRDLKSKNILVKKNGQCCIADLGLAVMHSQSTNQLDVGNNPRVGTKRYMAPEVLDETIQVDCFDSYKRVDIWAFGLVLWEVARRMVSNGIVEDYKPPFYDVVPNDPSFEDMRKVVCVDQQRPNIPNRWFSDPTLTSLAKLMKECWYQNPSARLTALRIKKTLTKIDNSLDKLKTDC

Activin receptor type-2A = Activin receptor type-2A (Homo sapiens, UniProt P27037); experiment: Inhibition of ACVR2A (unknown origin) by LanthaScreen TR-FRET assay; procedure, shortened: as §1
HEK293T [4] = experiment: Inhibition of BMP signalling pathway in BMP2-stimulated human HEK293T cells assessed as decrease in SMAD1 phosphorylation at 25 uM preincubated for 30 mins followed by BMP2 stimulation and measured after 15 mins by Western blot analysis; format: cell-based; details: time 45.0 min; procedure, shortened: as §2
TGF-beta receptor type-1 = molecular target: T3, TGF-beta receptor type-1 (Homo sapiens, UniProt P36897); experiment: (§3) Inhibition of TGFBR1 (unknown origin) by LanthaScreen TR-FRET assay; procedure, shortened: as §1
T3 sequence (P36897 whole entry): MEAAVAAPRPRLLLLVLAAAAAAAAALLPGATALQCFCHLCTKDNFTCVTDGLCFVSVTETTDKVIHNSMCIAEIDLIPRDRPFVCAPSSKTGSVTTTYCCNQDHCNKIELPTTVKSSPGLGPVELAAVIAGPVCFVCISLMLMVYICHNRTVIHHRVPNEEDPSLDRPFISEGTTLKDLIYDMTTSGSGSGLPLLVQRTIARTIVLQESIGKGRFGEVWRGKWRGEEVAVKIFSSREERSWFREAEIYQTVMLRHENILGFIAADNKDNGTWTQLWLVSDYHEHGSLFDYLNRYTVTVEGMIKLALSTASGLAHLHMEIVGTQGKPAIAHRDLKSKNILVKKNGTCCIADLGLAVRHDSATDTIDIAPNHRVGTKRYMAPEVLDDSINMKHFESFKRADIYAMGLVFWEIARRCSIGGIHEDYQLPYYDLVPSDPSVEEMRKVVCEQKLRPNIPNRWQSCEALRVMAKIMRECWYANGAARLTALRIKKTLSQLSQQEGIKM

[5] = molecular target: T4, Bone morphogenetic protein receptor type-2 (Homo sapiens) (UniProt Q13873); experiment: Binding affinity to recombinant C-terminal 6His-tagged human BMPR2 (188 to 517 residues) expressed in Escherichia coli Rosetta assessed as change in melting temperature at 50 uM by SYPRO Orange dye based thermal shift assay
T4 sequence (whole entry): T1 sequence (Q13873 whole entry)
Procedure, shortened: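 BMPR2 kinase domain-His (purified by IMAC, anion exchange and size exclusion) at 1 μg per 10 μL reaction in 50 mM Tris–HCl pH 7.5, 150 mM NaCl with SYPRO Orange 5×. Compound at 50 μM. Scanned 20 to 95 °C with fluorescence read every 10 s. Tm from the melt curve; averages of three technical replicates.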

[6] = molecular target: T5, TGF-beta receptor type-1 (Homo sapiens) (UniProt P36897); experiment: as §3; procedure, shortened: as §1
T5 sequence (whole entry): T3 sequence (P36897 whole entry)

Sequence of Activin receptor type-2A (P27037 whole entry): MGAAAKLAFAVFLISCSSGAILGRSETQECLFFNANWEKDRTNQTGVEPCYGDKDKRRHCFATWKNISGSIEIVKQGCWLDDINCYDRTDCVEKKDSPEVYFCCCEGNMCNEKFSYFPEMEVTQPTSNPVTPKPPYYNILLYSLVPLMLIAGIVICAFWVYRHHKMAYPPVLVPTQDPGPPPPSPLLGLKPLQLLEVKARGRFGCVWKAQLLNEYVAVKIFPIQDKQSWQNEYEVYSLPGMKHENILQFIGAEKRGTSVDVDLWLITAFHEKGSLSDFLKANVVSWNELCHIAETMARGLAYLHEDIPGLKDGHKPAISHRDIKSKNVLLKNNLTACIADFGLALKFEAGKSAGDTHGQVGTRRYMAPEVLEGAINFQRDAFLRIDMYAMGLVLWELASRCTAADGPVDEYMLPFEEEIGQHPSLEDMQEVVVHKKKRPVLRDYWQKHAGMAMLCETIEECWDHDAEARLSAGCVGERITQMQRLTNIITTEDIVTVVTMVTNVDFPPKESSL
Sequence of Activin receptor type-1-like (P37023 whole entry): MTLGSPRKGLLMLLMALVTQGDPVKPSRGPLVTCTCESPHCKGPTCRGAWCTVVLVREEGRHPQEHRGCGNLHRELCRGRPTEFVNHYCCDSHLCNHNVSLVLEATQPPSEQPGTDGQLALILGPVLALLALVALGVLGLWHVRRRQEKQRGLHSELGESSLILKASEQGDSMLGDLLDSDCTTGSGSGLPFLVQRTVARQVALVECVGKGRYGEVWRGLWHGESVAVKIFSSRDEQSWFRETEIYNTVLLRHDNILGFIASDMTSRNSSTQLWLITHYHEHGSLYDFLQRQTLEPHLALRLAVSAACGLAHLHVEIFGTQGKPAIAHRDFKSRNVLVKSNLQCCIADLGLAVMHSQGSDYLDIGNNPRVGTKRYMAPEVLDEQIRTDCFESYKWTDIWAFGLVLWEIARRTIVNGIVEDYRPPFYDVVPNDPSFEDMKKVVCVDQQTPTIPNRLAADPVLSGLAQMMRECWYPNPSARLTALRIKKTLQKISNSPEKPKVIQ

SMILES	IC50 [1] [nM]	inhibition (HEK293T [2])	IC50 [3] [nM]	IC50 (Activin receptor type-1) [nM]	inhibition (Activin receptor type-2A)	inhibition (HEK293T [4])	IC50 (TGF-beta receptor type-1) [nM]	ΔTm [5] [°C]	inhibition [6]
NC(=O)c1cccc(CNC(=O)c2ccc3nc(-c4ccc5cnccc5c4)n(C4CCCC4)c3c2)c1	1.2	Active	131	124	inactive	Active	> 1000		
CNC(=O)CCc1ccc(C(=O)NCc2cccc(N3CCN(c4nc(Nc5cccc(S(N)(=O)=O)c5)ncc4OC)CC3)c2)cc1	1.6			> 1000	inactive			13.9	inactive
CNC(=O)[C@@H]1CC[C@@H](n2c(-c3ccc4cnccc4c3)nc3ccc(C(=O)NCc4cccc(C(N)=O)c4)cc32)C1	1.8		267	251	inactive		> 1000	15.7	
COc1cnc(Nc2cccc(S(N)(=O)=O)c2)nc1N1CCN(c2ccccc2)C(=O)C1	2.8	Active			inactive	Active			inactive
